From PubChem BioAssay
Shown are actives, neighbours in structure and some others; about 3.1% of the full set was active somewhere.
CHO parental Ca = counter-screen for OX1R antagonists: effect in parental CHO cells. hit rate 0.63% among 330,000. inhibition, % at 5.6 µM. parental CHO-K1, ATP-induced calcium, Fluo-8 fluorescence. AID 463079;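 active = inhibition above that plate's mean sample inhibition plus 3 SD, cut at about 26% in these data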;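 note: 0% = ATP-challenged DMSO wells and 100% = DMSO wells without ATP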
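Material: parental CHO cells / Compound: single nominal dose of 5.6 µM per compound / Signal: Fluo-8 fluorescence / Replicates: singlicate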
OX1R antag-1 = antagonists of human orexin 1 receptor (OX1R) | hit rate 1.8% among 330,000 | OX1R-expressing cells, FRET antagonist read-out | inhibition, % at 6.6 µM | AID 485270 | O43613; in the data active = inhibition mostly above about 38%, no sharp cut-off; inactive = mostly below about 40%;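 note: 0% = agonist challenge alone and 100% = reference antagonist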
GPR7 antagonist = antagonists of human GPR7 (neuropeptides B/W receptor 1); P48145; GPR7-expressing cells, fluorescence antagonist assay; inhibition, % at 4.4 µM; hit rate 1.1% among 290,000; in the data active = inhibition above about 16%, passing the limit was not always enough;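 note: cells stimulated with the agonist NPW; 0% = agonist with vehicle and 100% = vehicle without agonist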
Target sequence (P48145 whole entry, looked up): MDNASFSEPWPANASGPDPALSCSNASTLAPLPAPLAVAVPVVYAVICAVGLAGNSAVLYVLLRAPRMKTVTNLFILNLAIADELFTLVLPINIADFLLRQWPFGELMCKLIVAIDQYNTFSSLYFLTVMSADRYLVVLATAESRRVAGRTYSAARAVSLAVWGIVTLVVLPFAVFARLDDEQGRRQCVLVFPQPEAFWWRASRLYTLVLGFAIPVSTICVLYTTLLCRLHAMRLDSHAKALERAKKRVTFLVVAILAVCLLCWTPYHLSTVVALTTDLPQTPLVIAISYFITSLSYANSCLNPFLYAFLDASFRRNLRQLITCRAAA
GalR3 antagonist = antagonists of human GalR3. HEK293 GalR3-CNG cAMP membrane potential fluorescence; galR3 body fused to GalR1 C-terminus. O60755. inhibition, % at 3 µM. hit rate 0.44% among 360,000;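 active = inhibition above the screen-wide average plus 3 SD, cut at about 13% in these data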;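 note: forskolin and galanin both at EC90 stimulate the cells; cAMP rise reported by CNG channel membrane potential dye signal; 0% = forskolin plus galanin with DMSO and 100% = forskolin alone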
Target sequence (O60755 1-299 limits assumed): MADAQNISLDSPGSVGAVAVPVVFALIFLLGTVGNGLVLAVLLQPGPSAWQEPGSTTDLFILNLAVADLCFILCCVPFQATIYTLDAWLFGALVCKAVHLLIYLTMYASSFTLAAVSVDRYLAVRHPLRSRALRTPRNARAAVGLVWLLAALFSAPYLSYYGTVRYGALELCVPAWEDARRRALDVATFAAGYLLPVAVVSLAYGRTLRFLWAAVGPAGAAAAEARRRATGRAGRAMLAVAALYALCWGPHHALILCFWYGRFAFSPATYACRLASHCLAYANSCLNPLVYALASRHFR
OX1R antag-2 = antagonists of human orexin 1 receptor. AID 434989. inhibition, % at 5 µM. O43613. hit rate 0.43% among 330,000. CHO/OX1R cells, Fluo-8 calcium fluorescence, orexin A;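 active = inhibition above its plate's threshold, mean inhibition of all tested compounds on the plate plus 3 SD, cut at about 37% in these data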;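 note: 0% = orexin A challenge wells and 100% = SB-334867-A antagonist wells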
* hit, by the source's call; . = no result shown.

SMILES | CHO parental Ca | OX1R antag-1 | GPR7 antagonist | GalR3 antagonist | OX1R antag-2
CCCCOC(=O)c1[nH]c2c(c1C)C(=O)CC(c1cc(OC)c(OC)c(OC)c1)C2 (stereo not drawn) | 61.7* | 35.9 | 19.8 | 0.2 | 7.8
CC(=O)c1ccc2ccccc2c1OC(=O)c1ccncc1 | . | . | . | 3.0 | .
CSc1oc(-c2ccccc2)nc1S(=O)(=O)c1ccc(C)cc1 | 28.7* | 15.7 | -7.5 | -5.3 | -26.5
CCOC(=O)C1CCCN(S(=O)(=O)c2cc(OCC(=O)NC3CCCCC3)c(C)cc2Cl)C1 (stereo not drawn) | -11.0 | 6.2 | -3.9 | -4.8 | -34.0
O=C1N/C(=N\S(=O)(=O)c2ccccc2)S/C1=C\c1cc([N+](=O)[O-])ccc1O | 45.9* | 15.4 | 16.0 | -7.9 | 58.9*
COc1ccc(CNc2cc(NCCCO)c([N+](=O)[O-])c3nonc23)cc1 | -10.7 | 37.9 | -6.5 | -6.6 | -12.1
Cn1c(CBr)c(C(=O)c2ccc([N+](=O)[O-])cc2)c(=O)n(C)c1=O | -4.7 | 51.3* | -13.4 | 2.8 | -16.1
C/C(CCC(=O)O)=N/Nc1ccc([N+](=O)[O-])cc1[N+](=O)[O-] | -4.1 | 63.5* | -6.8 | -6.0 | -2.4
O=C1c2ccccc2C(=O)C1c1ccnc2ccccc12 | -4.0 | 68.7* | -10.1 | -3.7 | -13.0
CCCc1c(C(=O)N/N=C/c2ccc(OCc3ccc(F)cc3)cc2)nnn1-c1nonc1N | . | . | . | -4.6 | .
COc1cc(/C=C2\SC(=S)N(NC(=O)c3ccccc3O)C2=O)ccc1O | 35.3* | 24.7 | 34.7 | -10.9 | 20.6
O=S1(=O)CC(N2CCN(CCO)CC2)CN1Cc1cn(Cc2ccc(C(F)(F)F)cc2)nn1 (stereo not drawn) | . | . | . | 2.3 | .
CC(C)OC(=O)N(C)C[C@@H]1OCc2cnnn2CCCC(=O)N([C@H](C)CO)C[C@H]1C | . | . | . | -4.3 | .
O=[N+]([O-])c1ccc(/C=[N+](\[O-])[C@@H]2CCCC[C@@H]2/[N+]([O-])=C/c2ccc([N+](=O)[O-])o2)o1 | -7.8 | 42.1* | -12.3 | -8.7 | -18.5
O=[N+]([O-])c1cc(C(F)(F)F)cc([N+](=O)[O-])c1N1CCN(S(=O)(=O)c2ccccc2)CC1 | -7.2 | 16.6 | -1.6 | 1.8 | -5.5
Cc1ccccc1NC(=O)C(=O)NCC1CCCN1S(=O)(=O)c1cccs1 (stereo not drawn) | -14.9 | 33.6* | . | -0.3 | -7.1
Clc1ccc(C[n+]2cc(-c3ccccc3)n3c2CCCCC3)c(Cl)c1 | -16.9 | 18.5 | 28.9* | -5.3 | -15.2
CCCCC(=O)Nc1nc2ccc3nc(C)sc3c2s1 | -17.9 | 51.6* | -12.0 | -2.2 | -11.0
C=CCN=C1NC(c2cccc(Cl)c2)C(C(=O)OC)=C(C)N1Cc1cccc(C(F)(F)F)c1 (stereo not drawn) | . | . | . | -2.3 | .
O=C(Nc1nc2ccccc2s1)c1cc(-c2ccccc2)nn1-c1ccccc1 | 41.7* | 29.7 | -7.3 | -6.3 | 15.4
O=C(NCc1cccnc1)/C(=C/c1ccc(-c2cccc(Cl)c2)o1)S(=O)(=O)c1ccccc1 | -14.7 | 25.9 | 20.7 | 3.8 | -4.8
Cc1cc(C(=O)N/N=C/c2ccc(-c3ccccc3Cl)o2)n[nH]1 | -18.0 | 69.5* | -12.7 | -3.9 | 3.9
O=C(NC1CCCC1)C(NS(=O)(=O)c1cccc2nsnc12)c1ccccc1 (stereo not drawn) | -21.7 | 53.2* | 6.3 | -2.5 | -28.0
O=S(=O)(Nc1ccccc1OC(F)F)c1ccc(S(=O)(=O)N2CCCC2)cc1 | -11.3 | 30.6* | . | -8.0 | 8.3
N#C/C(=C/c1ccc(N2CCOCC2)o1)C(=O)NC1CCCCC1 | -1.5 | 11.8 | 0.6 | -5.9 | -12.7
SMILES | CHO parental Ca | OX1R antag-1 | GPR7 antagonist | GalR3 antagonist | OX1R antag-2
COCC(=O)N1CCN(C(=O)C(=O)c2cccc(C(F)(F)F)c2)CC1 | . | . | . | -2.9 | .
CCc1nnc(N/N=C\c2ccc(OC(C)=O)c(OC)c2)n1N | -13.8 | 44.3* | -4.8 | -9.4 | -4.8
CC1=C(C(=O)N2CCCCCC2)CC(CC(=O)NCc2cccc3ccccc23)C(=O)N1CCC1=CCCCC1 (stereo not drawn) | . | . | . | -8.3 | .
COc1ccc(OCC(=O)Nc2cccc(NC(=O)COc3ccc(OC)cc3)n2)cc1 | -13.6 | 17.1 | -2.3 | -5.4 | -24.8
C=CCNC(=O)c1c(Br)cnn1-c1ccc(C)cc1 | -0.3 | 12.1 | 18.4* | -0.5 | -28.8
COc1ccccc1NS(=O)(=O)c1ccc(C(=O)N2CCCC(C(F)(F)F)C2)cc1 (stereo not drawn) | -9.5 | 15.8 | . | -3.0 | 8.6
CN(Cc1ccccc1)C(=O)c1ccccc1C(=O)OCC(=O)N(Cc1ccccc1)C(C)(C)C | -20.2 | 31.2* | . | -1.2 | 31.1
Cc1cc2ccccn2c1C(=O)c1ccncc1 | 2.7 | 32.2* | 13.2 | -1.8 | 0.6
COc1ccc(NC(=O)CSc2ccc(-c3cccs3)nn2)c(OC)c1 | -14.3 | 35.7 | -2.5 | -7.6 | -20.8
O=c1[nH]cc(S(=O)(=O)N2CCN(c3ccccc3F)CC2)c(=O)[nH]1 | . | . | . | -8.0 | .
CCC(C)Sc1cccc(-c2nc3ccc(C)cn3c2NCc2ccccc2)c1 (stereo not drawn) | 49.2* | 44.0 | . | -7.1 | 61.5*
CCOC(=O)/C(=C\C=C1/Sc2cc(OCC)c(OCC)cc2N1CC)C(C)=O | 68.8* | 9.1 | 10.6 | -10.4 | 91.4*
Cc1nc2ccc([N+](=O)[O-])cc2[nH]1 | -6.2 | 16.9 | -14.5 | 0.8 | -19.5
O=[N+]([O-])c1cc(Br)c2nsnc2c1N1CCOCC1 | -9.1 | 28.8* | 20.2 | -3.3 | -14.6
CCCCc1c(-c2ccc(F)cc2)ncn1CCc1ccccc1OC | . | . | . | -7.8 | .
CN(C)c1ccc(C2CNC(c3ccc(Cl)c([N+](=O)[O-])c3)c3[nH]c4ccccc4c32)cc1 (stereo not drawn) | -13.4 | 31.1 | -4.7 | 2.6 | -16.3
Nc1cccc(C(=O)OCC(=O)Nc2cccc3c2C(=O)c2ccccc2C3=O)c1 | -10.8 | 16.8 | -8.2 | 0.1 | -7.6
CN(Cc1ccccc1)C(=O)COC(=O)c1cc2ccccc2oc1=O | -19.5 | 28.0* | . | -2.2 | -16.5
CSc1ccccc1NC(=O)c1cc(-c2cccs2)on1 | -7.5 | 54.1* | -2.3 | -7.1 | -9.6
O=C(NC1CCCN(C2Cc3ccccc3C2)C1)c1ccc(F)cc1Cl (stereo not drawn) | -27.0 | 1.5 | -8.4 | -2.1 | -29.3
COC(=O)C1=C(C)N(Cc2ccccc2C(F)(F)F)C(=NCc2ccc(C(F)(F)F)cc2)NC1c1cccc(Cl)c1 (stereo not drawn) | . | . | . | -6.9 | .
CC(=NNc1ccc2ccccc2n1)c1ccccc1O | . | . | . | -3.3 | .
C[C@@H]1CN([C@H](C)CO)C(=O)CCCn2nncc2CO[C@H]1CN(C)C(=O)Nc1ccc2c(c1)OCCO2 | . | . | . | -3.2 | .
CCn1c(SCC(=O)Nc2ccc(C)cc2)nnc1-c1cnccn1 | -4.9 | -2.3 | -1.2 | 2.4 | -4.9
COc1ccccc1N(CC(O)Cn1c2ccccc2c2ccccc21)S(=O)(=O)c1ccccc1 (stereo not drawn) | -5.9 | 14.0 | 6.1 | -2.6 | 1.1
CCc1nnc(SCC(=O)Nc2nccs2)n1CC | -2.2 | 9.2 | -13.7 | -2.0 | -3.0
COC(=O)CC1C(=O)NCCN1C(=O)CSc1nc2ccc([N+](=O)[O-])cc2s1 (stereo not drawn) | -9.9 | 71.4* | -13.2 | -3.5 | -10.8
COC(=O)c1ccc(NC(=O)c2ccccc2C(=O)Nc2ccc(C(=O)OC)cc2)cc1 | -17.3 | 4.8 | . | 0.1 | -10.7
CCOC(=O)N1CCN(c2cc(C)c(C(C)=O)cc2F)CC1 | -23.7 | 8.8 | -15.1 | -4.2 | 1.0
